Assay results collected from several papers.
Protocols differ between the studies behind these lines.
Target: cGMP-dependent protein kinase 1 (PRKG1, Homo sapiens, UniProt Q13976)
One construct used (Q13976 1-671): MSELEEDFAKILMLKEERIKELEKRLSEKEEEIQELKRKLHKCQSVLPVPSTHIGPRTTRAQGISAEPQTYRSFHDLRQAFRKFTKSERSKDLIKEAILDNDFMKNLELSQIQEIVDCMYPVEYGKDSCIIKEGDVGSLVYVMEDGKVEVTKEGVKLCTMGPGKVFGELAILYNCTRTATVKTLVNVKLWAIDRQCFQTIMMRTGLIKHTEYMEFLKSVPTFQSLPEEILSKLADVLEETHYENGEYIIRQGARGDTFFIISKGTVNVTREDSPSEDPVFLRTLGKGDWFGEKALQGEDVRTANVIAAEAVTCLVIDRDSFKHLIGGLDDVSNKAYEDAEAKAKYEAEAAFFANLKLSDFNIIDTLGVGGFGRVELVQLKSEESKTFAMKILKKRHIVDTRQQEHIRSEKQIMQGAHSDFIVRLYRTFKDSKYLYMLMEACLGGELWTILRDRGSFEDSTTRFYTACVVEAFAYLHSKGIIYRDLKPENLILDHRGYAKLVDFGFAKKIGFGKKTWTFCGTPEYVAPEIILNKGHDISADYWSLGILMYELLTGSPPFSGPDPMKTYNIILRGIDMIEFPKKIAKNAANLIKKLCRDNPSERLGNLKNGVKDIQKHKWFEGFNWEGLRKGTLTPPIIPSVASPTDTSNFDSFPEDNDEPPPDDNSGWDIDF

Compound | assay | setting | endpoint | result
Cc1cc(NC(=O)c2cccc3cc(-c4cccc5[nH]nc(N)c45)ccc23)ccc1F | enzyme activity, inhibitor | 0.1 µM | activity vs control | 122%
Nc1ncnc2occ(-c3ccc(NC(=O)Nc4cc(C(F)(F)F)ccc4F)cc3)c12 | cell-free assay, inhibitor | 20 µM | remaining signal | 87%
Cn1nc(C(=O)NCc2ccc(C(=O)O)cc2)cc1-c1ccc2[nH]ccc2c1 | cell-free assay, competition with immobilised ligand | 0.1 µM | remaining binding | 100%
COc1cc2ncnc(Nc3ccc(Oc4ccccc4)c(C)c3C)c2cc1OC | enzyme activity, inhibitor | 1 µM | inhibition | 4%
COc1cc(Cl)c(C(=O)N[C@@H](CN[C@H]2CC[C@@H](N)CC2)Cc2ccc(C#N)cc2)cc1-c1ccc(CN[C@H](C)c2ccc(C)cc2)o1 | enzyme activity, inhibitor | 1 µM | remaining activity | 91%
CC(C)c1ccc(NC(=O)c2cccs2)c(-c2nc3ccccc3[nH]c2=O)c1 | enzyme activity, inhibitor | 1 µM | activity vs control | 123%
CCCOc1ccc(OC)c(F)c1C(=O)c1ccc(C(=O)N[C@@H]2CNC[C@H]2NC(=O)c2ccc3[nH]ncc3c2)cc1 | enzyme activity, inhibitor | 0.1 µM | remaining activity | 15%
CN(C)c1ncnc(-c2ccc3nc(Nc4cc(CN5CCN(C(=O)CC(F)(F)F)CC5)ccn4)[nH]c3c2)c1Cl | cell-free assay, competition with immobilised ligand | 1 µM | remaining binding | 94%
CNC(=O)c1cc(Oc2ccc(NC(=O)Nc3ccc(Cl)c(C(F)(F)F)c3)cc2)ccn1 | enzyme activity, inhibitor | 0.3 µM | inhibition | -10%
O=C(Nc1cccnn1)N1CCC(=Cc2cccc(Oc3ccc(C(F)(F)F)cn3)c2)CC1 | cell-free assay, competition with immobilised ligand | 1 µM | remaining binding | 100%
CC(C)(C)c1nc2c(s1)c1nc(N)ncc1c1ccc(NS(=O)(=O)c3c(F)cccc3F)c(F)c12 | enzyme activity, inhibitor, radiometric | 1 µM | remaining activity | 99%
C[C@H](c1ccc(F)cc1)N(Cc1cccc(C(=O)O)c1)C(=O)c1cnc2ccccc2c1 | cell-free assay, competition with immobilised ligand | 1 µM | remaining binding | 100%
CCCS(=O)(=O)Nc1ccc(F)c(C(=O)c2c[nH]c3ncc(-c4ccc(Cl)cc4)cc23)c1F | enzyme activity, inhibitor | 1 µM | inhibition | < 10%
CN1CC(Oc2cnc(C#N)cc2-c2ccn3nc(NC(=O)C4CC4)cc3c2)C1 | enzyme activity, inhibitor | 1 µM | inhibition | 2%
NS(=O)(=O)c1cc(NC(=O)Cc2ccccc2)ccc1Oc1cccc(Cl)c1 | cell-free assay, competition with immobilised ligand | 1 µM | remaining binding | 100%
Cc1cnc(NC2CCOCC2)nc1-n1cnc(C(=O)NC(CN)c2cc(F)cc(Cl)c2)c1 (centres unmarked) | enzyme activity, inhibitor, radiometric | 1 µM | remaining activity | 100%
Cn1cnc(Br)c1C1=CN(c2ncnc3[nH]cnc23)CCS1 | enzyme activity, inhibitor, radiometric | 50 nM | inhibition | 72.1%
